From publication PMC12037726 (Nature Communications, 2025)
One block for each compound: values may come before it.

Legend:
[1] = target: T1, Mfd (Escherichia coli, UniProt P30958); assay: Isothermal titration calorimetry; format: binding, E. coli; settings: ITC, 25 °C; no inhibitor
T1 sequence (P30958 1-1148): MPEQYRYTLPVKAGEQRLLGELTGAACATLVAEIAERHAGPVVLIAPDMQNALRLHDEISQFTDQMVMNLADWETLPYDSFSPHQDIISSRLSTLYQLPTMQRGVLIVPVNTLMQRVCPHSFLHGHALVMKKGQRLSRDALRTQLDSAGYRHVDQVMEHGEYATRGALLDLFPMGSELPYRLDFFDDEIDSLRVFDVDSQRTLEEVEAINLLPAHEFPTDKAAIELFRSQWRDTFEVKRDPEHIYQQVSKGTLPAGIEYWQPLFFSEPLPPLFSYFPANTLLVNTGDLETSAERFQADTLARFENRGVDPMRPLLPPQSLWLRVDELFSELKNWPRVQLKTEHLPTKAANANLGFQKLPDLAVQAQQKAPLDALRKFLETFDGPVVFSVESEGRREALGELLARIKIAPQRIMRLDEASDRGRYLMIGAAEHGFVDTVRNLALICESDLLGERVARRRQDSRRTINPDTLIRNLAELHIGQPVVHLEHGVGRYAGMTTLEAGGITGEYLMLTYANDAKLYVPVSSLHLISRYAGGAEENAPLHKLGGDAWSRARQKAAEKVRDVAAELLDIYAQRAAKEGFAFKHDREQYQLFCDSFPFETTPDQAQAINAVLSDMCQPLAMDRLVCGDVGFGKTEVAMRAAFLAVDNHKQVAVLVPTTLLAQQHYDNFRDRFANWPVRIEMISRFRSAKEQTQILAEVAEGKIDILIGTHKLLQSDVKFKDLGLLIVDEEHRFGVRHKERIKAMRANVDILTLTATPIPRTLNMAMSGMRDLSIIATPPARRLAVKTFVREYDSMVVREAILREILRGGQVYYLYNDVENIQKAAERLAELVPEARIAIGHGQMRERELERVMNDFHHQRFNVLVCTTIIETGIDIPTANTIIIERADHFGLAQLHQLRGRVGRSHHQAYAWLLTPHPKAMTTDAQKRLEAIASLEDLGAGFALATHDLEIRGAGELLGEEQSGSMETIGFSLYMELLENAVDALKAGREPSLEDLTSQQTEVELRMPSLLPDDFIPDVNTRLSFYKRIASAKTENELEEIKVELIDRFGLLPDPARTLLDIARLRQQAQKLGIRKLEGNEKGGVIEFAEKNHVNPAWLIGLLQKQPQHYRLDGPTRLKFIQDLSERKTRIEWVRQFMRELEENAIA
Summary of the method: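 Full-length E. coli Mfd (20 µM) in 0.1 M Tris, 0.2 M NaCl, 4% DMSO, pH 8 at 25 °C. Titrated with 20 injections of 2.5 µL of 200 µM test compound at 300 s intervals. For the competition run, Mfd was preincubated with test compound, then ATP (200 µM) binding was measured. A = Ka/Kapp. Performed in triplicate.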

[2] = system: Vero cells; assay: Cytotoxicity, CellTiter96 AQueous; format: cell-based, monkey; settings: 1 h; MPN 10 and 100 µM, NM102 10 and 300 µM, NM102 nanoformulation 1.29 and 5.16 mM
Summary of the method: (§1)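 Cells grown in DMEM with 10% heat-inactivated FBS, 1 U/mL penicillin and 1 µg/mL streptomycin (37 °C, 5% CO2). At 70% confluency, trypsinised and seeded at 4 × 10^4 cells/well, then incubated overnight. Switched to antibiotic-free DMEM 2 h before assay. Exposed 1 h in HBSS with 10% DMSO or empty-nanoformulation controls. MTS reagent added for 1 h, A490 read. Reagent and compound backgrounds subtracted; normalised to untreated cells.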

[3] = system: K. pneumoniae ALE; assay: Mouse lung infection, CFU in lung at 24 h; format: in vivo; settings: MPN 10 mg/kg i.p.
Summary of the method: (§2)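 Nine-week-old female C57BL/6J mice were anaesthetized with ketamine (79 mg/kg) and xylazine (9 mg/kg) i.p. Infected intranasally with 1 × 10^7 CFU in 20 µL PBS from late-exponential cultures. MPN was given at 10 mg/kg i.p. At 24 h mice were killed and the left lung homogenized in PBS. Lung CFU were counted by serial dilution on LB agar and expressed as log CFU per gram.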

[4] = system: K. pneumoniae ∆mfd; assay: Mouse lung infection, CFU in lung at 24 h, ∆mfd mutant; format: in vivo; settings: NF-NM102 6 mg/kg or MPN 10 mg/kg i.p.
[5] = system: K. pneumoniae ATCC 700603 wt; assay: Mouse lung infection, CFU in lung at 24 h; format: in vivo; settings: MPN 10 mg/kg i.p.
Summary of the method: as §2

[6] = system: HeLa cells; assay: Cytotoxicity, CellTiter96 AQueous; format: cell-based, human; settings: 1 h; MPN 10 and 100 µM, NM102 10 and 300 µM, NM102 nanoformulation 1.29 and 5.16 mM
Summary of the method: as §1

[7] = system: P. aeruginosa CIP27853; assay: Mouse lung infection, CFU in lung at 24 h; format: in vivo; settings: MPN at 10 mg/ml, i.p.

Kd [1]: 145 ± 9 µM
Structure (SMILES): Nc1ncnc2c1ncn2[C@@H]1O[C@H](COP(=O)(O)OP(=O)(O)OP(=O)(O)O)[C@@H](O)[C@H]1O [ATP]

Structure (SMILES): C[C@@H](O)[C@H]1C(=O)N2C(C(=O)O)=C(S[C@@H]3CN[C@H](C(=O)N(C)C)C3)[C@H](C)[C@H]12 [MPN, meropenem]
cytotoxicity [2]: induced cytotoxicity
effect on bacterial load in the lung [3]: no significant effect
effect on bacterial burden of the ∆mfd mutant [4]: inhibited
reduction of the bacterial load [5]: 93%
cytotoxicity [6]: no toxicity
decrease of bacterial load [7]: 26 times
